# The list is not random: actives were taken first. Their share in the collection is about 2.3%.
# TRPC6 act: mouse TRPC6 channel activation; HEK293-TRPC6 membrane potential dye fluorescence; hits give high values; B-score at 10 µM; 0.13% of 310,000 active; Q61143;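 active = B-score of the integrated fluorescence ratio above library mean plus 3 SD, and starting fluorescence ratio within library mean plus 5 SD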;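 also: higher score means more depolarization so channel activation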
# TRPC4 block: blocks the mouse TRPC4 cation channel; Q9QUQ5; HEK293 TRPC4beta/mu-opioid, DAMGO-evoked Fluo4 calcium flux; hits give low values; B-score at 10 µM; 0.39% of 300,000 active; AID 2247;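 active = B-score over 3 SD under the library average, no early fluorescence shift, positive overall ratio signal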
#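 Material: HEK293 cells with stable TRPC4beta plus mu-opioid receptor expression; probe or stimulus: DAMGO in two steps, submaximal then maximal; technique: Fluo4 calcium fluorescence by kinetic imaging, 5 s 1 Hz baseline; measure: integrated fluorescence ratio relative to baseline, converted to per-well B score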
# TRPC4 act: TRPC4 (mouse) channel activation. 0.49% of 310,000 active. AID 2237. HEK293 TRPC4beta/mu-opioid, Fluo4 calcium fluorescence; hits give high values. B-score at 10 µM;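 active = B-score above 5 SD of library B-scores, and initial fluorescence ratio not above library mean plus 5 SD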;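 also: positive B-score marks a calcium rise read as TRPC4 activation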
#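 Technique: kinetic Fluo4 calcium fluorescence; Test system: TRPC4beta and mu-opioid receptor HEK293 stable cells; Measure: B-scored integrated calcium fluorescence ratio; Benchmarks: low control buffer alone, high control maximal DAMGO; Schedule: 45 min room-temperature Fluo4 loading, 110 s read.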
# TRPC4 potent: allosteric potentiators of mouse TRPC4 channel. HEK293 TRPC4beta/mu-opioid, DAMGO EC20, Fluo-4 Ca2+ flux; hits give high values. B-score at 10 µM. Q9QUQ5. 0.42% of 310,000 active;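 active = B-score of calcium response area above 5 SD of library B-scores, with initial fluorescence ratio within 5 SD of library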
# TRPC6 inh: inhibitors of mouse TRPC6 channel | 1.1% of 310,000 active | HEK293-TRPC6, membrane potential dye, ACh-evoked depolarization; hits give low values | B-score at 10 µM;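 active = B-score under library mean minus 3 SD, initial fluorescence not abnormally high, positive integrated signal ratio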;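 also: B-score derived from integrated fluorescence ratio over the kinetic read; more negative B-score means stronger inhibition of depolarization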
# TRPC4 sel inh 2: second check of whether TRPC6 inhibitors also affect mouse TRPC4 | shares compounds with TRPC6 inh | HEK293 TRPC4/MOR, membrane potential dye fluorescence; channel activated by saturating DAMGO dose | inhibition, % at 10 µM | 42% of 920 active | AID 2776;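 active = compounds whose fluorescence signal differed from control wells by over 3 SD, either direction, in both duplicate plates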
# TRPC4 spec: mouse TRPC4 off-target activity of TRPC6 inhibitors | shares compounds with TRPC6 inh | HEK293 TRPC4/mu-opioid, membrane potential fluorescence | activity change, negative = inhibition, % at 10 µM | 61% of 920 active;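 active = rise or fall in signal beyond 3 SD of buffer-only wells in both replicate plates, either sign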;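 also: integrated kinetic ratio of fluorescence range over baseline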
# HEK293 MPD ctr 2-1: second check of TRPC6 inhibitor effects in parental HEK293 cells; signal change vs control, % at 10 µM; 31% of 920 active; parental HEK293 membrane potential dye fluorescence; maximal acetylcholine challenge after compound addition; shares compounds with TRPC6 inh; AID 2779;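 active = membrane potential signal moving either way by over 3 SD of the maximum-effect control, in both duplicate plates, meaning non-specific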
# HEK293 MPD ctr-1: checks TRPC6 inhibitor effects in parental HEK293 cells. membrane potential signal change, % at 10 µM. parental HEK293 membrane potential dye fluorescence. shares compounds with TRPC6 inh. 60% of 920 active;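 active = membrane potential signal shifting up or down by more than 3 SD of buffer-only wells, on both duplicate plates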
# HEK293 MPD ctr-2: counter-screen for TRPC6 modulators: effect in parental HEK293 cells | shares compounds with TRPC6 inh | 51% of 2,400 active | membrane potential signal change, % at 10 µM | membrane potential dye fluorescence;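 active = membrane potential signal moves up or down beyond 5 SD from buffer-only wells, on both duplicate plates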
# HEK293 MPD ctr 2-2: second check of TRPC6 modulator effects in parental HEK293 cells. inhibition, % at 10 µM. AID 488926. 14% of 2,400 active. shares compounds with TRPC6 inh. membrane potential dye fluorescence; after compound, maximal acetylcholine stimulation;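 active = membrane potential signal drops by more than 5 SD from the mean control signal, in both duplicate plates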
# TRPC4/MOR mod: selectivity of TRPC6 modulators against mouse TRPC4; shares compounds with TRPC6 inh; 69% of 2,400 active; AID 488927; HEK293 TRPC4/mu-opioid, membrane potential fluorescence; percent change from control (negative = decrease, positive = increase), % at 10 µM;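 active = membrane potential signal moved up or down beyond 5 SD of buffer control wells, in both duplicate plates, actives on both sides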
# TRPC4 ctr inh 2: second selectivity test of TRPC6 modulators against mouse TRPC4 | shares compounds with TRPC6 inh | HEK293 TRPC4/mu-opioid, membrane potential dye fluorescence; stimulated with maximal-effect DAMGO | inhibition, % at 10 µM | 55% of 2,400 active | AID 488928;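 active = drop in membrane potential signal beyond 5 SD of the control wells in both duplicate plates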;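 also: TRPC4 counter screen for TRPC6 hits run under conditions tuned for TRPC6 not TRPC4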
# TRPC6 block conf: confirmation of mouse TRPC6 inhibitors. HEK293-TRPC6, membrane potential dye, ACh-evoked depolarization. shares compounds with TRPC6 inh. inhibition, % at 10 µM. 43% of 3,300 active;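 active = fluorescence ratio falls more than 5 SD below the full-stimulation control mean, in both duplicate runs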;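 also: integrated fluorescence ratio of peak minus minimum over baseline after agonist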
# TRPC6 act confirm: confirmation of mouse TRPC6 activators; HEK293-TRPC6 membrane potential dye fluorescence, FDSS; 11% of 2,800 active; activation, % at 10 µM; shares compounds with TRPC6 inh;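 active = ratio signal rise beyond 5 SD above unstimulated control wells' mean, seen in both duplicate runs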
# Hits are given with their value; . = inactive; / = no result given.
SMILES,TRPC6 act,TRPC4 block,TRPC4 act,TRPC4 potent,TRPC6 inh,HEK293 MPD ctr-2,HEK293 MPD ctr 2-2,TRPC4/MOR mod,TRPC4 ctr inh 2,TRPC6 block conf,TRPC6 act confirm,others
COCc1ccc(CN2CCCC(C(=O)c3sccc3C)C2)o1 (stereo not given),.,.,.,.,.,/,/,/,/,/,/,
N#Cc1cc(F)c(N2CCNCC2)cc1Cl,.,.,.,.,.,/,/,/,/,/,/,
CCOC(=O)C1(CCc2ccccc2)CCN(Cc2ccc3c(c2)OCCO3)CC1,.,.,.,.,.,/,/,/,/,/,/,
O=c1[nH]c(=S)n(-c2ccc(F)cc2)c(O)c1/C=N/N1CCOCC1,.,.,.,.,.,/,/,/,/,/,/,
Cc1cc(Cl)ccc1C(=O)C1CCCN(C2CCSCC2)C1 (stereo not given),.,.,.,.,-5.76,174.0%,.,31.5%,.,.,/,
O=[N+]([O-])c1ccc(N2CCNCC2)cc1NCC1CCCO1 (stereo not given),.,.,.,.,.,/,/,/,/,/,/,
CC(C)(C)C(=O)OC[N+](C)(C)CCOC(=O)C(O)(c1ccccc1)C1CCCC1 (stereo not given),.,.,.,.,-5.6,.,83.0%,.,.,86.0%,.,
COc1cc(C[C@@H](C)N)c(OC)cc1I,.,.,.,.,-5.15,.,.,.,41.5%,41.5%,.,
O=C1NC(=O)N(c2ccc(F)cc2)C(=O)/C1=C/c1ccsc1,.,.,.,.,-5.49,.,.,.,.,.,/,
COc1cc(OC)c(OC)cc1CNC(C)C(O)c1ccccc1 (stereo not given),.,.,.,.,.,/,/,/,/,/,/,
CCc1ccc(/C=C(/C#N)C(N)=S)cc1,.,.,.,.,.,/,/,/,/,/,/,
O=C(O)C(O)(c1ccccc1)C1CCCC1 (stereo not given),.,.,.,.,.,/,/,/,/,/,/,
CCOC(=O)C1CCN(C=C2C(=O)N(C)C(=S)N(C)C2=O)CC1,.,.,.,.,-9.72,/,/,/,/,.,.,TRPC4 sel inh 2=.;TRPC4 spec=.;HEK293 MPD ctr 2-1=.;HEK293 MPD ctr-1=.
CCCC(CCC)C(=O)OC[N+](C)(C)CCOC(=O)C(O)(c1ccccc1)C1CCCC1 (stereo not given),.,.,.,.,-11.1,/,/,/,/,91.7%,.,TRPC4 sel inh 2=.;TRPC4 spec=.;HEK293 MPD ctr 2-1=-29.0%;HEK293 MPD ctr-1=.
Oc1ccc(Cl)cc1CN1CCN(Cc2ccccc2)CC1,.,.,.,.,.,/,/,/,/,/,/,

# High-throughput results as filed in PubChem BioAssay.
